Non-standard residues stand in square brackets, D forms with d. No end group written: not given here. *: point of attachment. FITC = O=C1OC2(c3ccc(O)cc3Oc3cc(O)ccc32)c2ccc(NC(=S)*)cc21

By Kd is commonly meant a measure of binding affinity in units of concentration. Usually stoichiometry N stands for the number of molecules, sites or subunits per partner or assembly.

For experiment [1], the system named is Jurkat cells stably expressing Bcl-2. As to the kind of experiment: Apoptosis of Jurkat cells stably expressing Bcl-2. The format is cell-based. The note with it: Figure S3. Summed up: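 Jurkat cells stably carrying an empty neo vector or a Bcl-2 expression vector, with Bcl-2 levels checked by immunoblot. Cells were exposed to the test peptide (10 µM) in medium with 5% FBS for 36 h. Apoptosis was scored by DAPI nuclear morphology.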

The test system of another experiment is CEM leukemia cells. As to the kind of experiment: Killing of CEM leukemia cells stably expressing Bcl-2. The class given is cell-based. The note with it: Figure S4.
For another experiment, the system named is Bcl-2^−/−MEFs. Kind of experiment: Apoptosis of Bcl-2 knockout MEFs. The format is cell-based, mouse. The note with it: STS 0.1 µM or Bad BH3 peptide 10 µM, 36 h, DAPI. The method, boiled down: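 Wild-type and Bcl-2−/− MEFs, with Bcl-2 status confirmed by immunoblotting, were exposed to staurosporine (0.1 µM) or Bad BH3 peptide (10 µM) for 36 h. Peptide treatments used medium with 10% FBS unless otherwise specified. Apoptosis was scored from nuclear morphology after DAPI staining.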

Experiment [2] concerns the target GST-Bcl-2/1-90 (UniProt P10415). As to the kind of experiment: fluorescence polarisation. (In general: Fluorescence polarisation rises when a labelled molecule tumbles more slowly, as on binding a larger partner.)
In experiment [3] the test system is mitochondria (RFP-Mito), H460 cells. Kind of experiment: Mitochondrial targeting in H460 cells. The format is cell-based. The note with it: FITC-D-NuBCP-9-r8 6 µM, 2 hr, or GFP fusions transfected 12 hr. Summed up: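 H460 cells on glass coverslips were transfected with RFP-Mito (50 ng) plus GFP fused to Nur77 residues 489–497 or 478–504 (50 ng) for 12 hr. In a second arm, cells were transfected with RFP-Mito for 12 hr and then treated with 6 µM FITC-labelled, r8-fused test peptide for 2 hr. Subcellular fluorophore localization was analysed by confocal microscopy.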

A further experiment deals with Bax. As to the kind of experiment: Bax activation in Bcl-2 knockout MEFs. The class given is cell-based, mouse. The conditions noted are these: NuBCP-9 10 µM 16 hr; or GFP-Nur77/478-504 cotransfected with Bcl-2. Summed up: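 Bcl-2−/− MEFs were run with wild-type MEFs and exposed to the test peptide (10 µM) for 16 hr. Alternatively, Bcl-2−/− MEFs were cotransfected with Bcl-2 (1 µg) plus GFP or GFP-Nur77/478-504 (1 µg). Active Bax was immunostained with 6A7 antibody and read by flow cytometry. Comparisons were treated vs untreated, or GFP-only vs Bcl-2-coexpressing cells from the same transfection.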

A further experiment concerns Bcl-B. Kind of experiment: Co-IP with Bcl-B. The class given is binding. The conditions noted are these: HEK293T. The method, boiled down: (§1)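 HEK293T cells were transfected with GFP-Nur77/478-504 (2 µg), with or without a Myc-tagged Bcl-2 family member plasmid (0.8 µg). Lysates were immunoprecipitated and complexes detected by western blot. Input was 5% of lysate, and one of three experiments is shown.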

For the next experiment, the system named is Bfl-1. As to the kind of experiment: Co-IP with Bfl-1. The note with it: HEK293T. The format is binding. Summed up: as §1
Experiment [4] has as its target T1, GST-Bcl-2 (Homo sapiens, UniProt P10415). As to the kind of experiment: FP competition assay, GST-Bcl-2. The format is binding. The note with it: 200 nM GST-Bcl-2, 20 nM FITC-NuBCP-r8, PBS pH 7.6, 25°C, triplicate.
Experiment [5] has as its target T1, GST-Bcl-2. Kind of experiment: FP binding to GST-Bcl-2. The note with it: 200 nM protein, 20 nM FITC peptide-r8, PBS pH 7.6, 25°C, triplicate. The method, boiled down: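 GST-Bcl-2 (200 nM) was incubated briefly with FITC-labelled, r8-fused test peptide (20 nM) in PBS, pH 7.6, at 25°C, in triplicate. GST-Bcl-XL and GST served as comparison proteins. Polarization was read at excitation 485 nm and emission 530 nm once the signal stabilized within 20 min. Kd was calculated from single-site binding curves and reported as mean ± SD.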

Experiment [6] concerns the target GST-Bcl-XL (Homo sapiens, UniProt Q07817). As to the kind of experiment: FP binding to GST-Bcl-XL. The conditions noted are these: 200 nM protein, 20 nM FITC peptide-r8, PBS pH 7.6, 25°C. Summed up:
(§2)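 Fluorescence polarization: 200 nM protein (GST or GST-Bcl-XL) was incubated with FITC-labelled r8 test peptide (20 nM) in PBS, pH 7.6, at 25°C, in triplicate. FP was read once the signal stabilized within 20 min (excitation 485 nm, emission 530 nm). Results are mean ± SD.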

The subject of another experiment is GST. As to the kind of experiment: FP binding to GST. The conditions noted are these: 200 nM protein, 20 nM FITC peptide-r8, PBS pH 7.6, 25°C. The method, boiled down:
as §2

For experiment [7], the target named is T1, GST-Bcl-2. As to the kind of experiment: circular dichroism. In general terms: Circular dichroism is widely used to follow secondary structure.
Experiment [8] has as its system various cancer cell lines. As to the kind of experiment: Apoptosis induction, various cancer cell lines. The class given is cell-based.
In experiment [9] the test system is normal primary mammary epithelial cells. Kind of experiment: Apoptosis of normal primary mammary epithelial cells. The format is cell-based. The note with it: 24 h, Annexin V; r8 conjugate. Summed up: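 Normal primary mammary epithelial cells were run alongside ZR-75-1 breast cancer cells. They were exposed to the r8-conjugated test peptide for 24 h in medium with 10% FBS. Apoptosis was read by Annexin V binding on flow cytometry.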

The target of experiment [10] is GST-Bcl-2 (UniProt P10415 1-239). As to the kind of experiment: circular dichroism.
The target in experiment [11] is GST-Bcl-XL (UniProt Q07817-1 1-233). Kind of experiment: fluorescence polarisation.
Experiment [12] deals with GST-Bcl-2/1-90 (UniProt P10415 1-90). Kind of experiment: fluorescence polarisation.
Chain of GST-Bcl-2/1-90 (UniProt P10415 1-90) (P10415 1-90): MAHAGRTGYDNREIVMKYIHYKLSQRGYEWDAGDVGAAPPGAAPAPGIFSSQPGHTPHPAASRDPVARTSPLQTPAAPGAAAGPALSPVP

T1 sequence (P10415 whole entry, the tested form may be a part): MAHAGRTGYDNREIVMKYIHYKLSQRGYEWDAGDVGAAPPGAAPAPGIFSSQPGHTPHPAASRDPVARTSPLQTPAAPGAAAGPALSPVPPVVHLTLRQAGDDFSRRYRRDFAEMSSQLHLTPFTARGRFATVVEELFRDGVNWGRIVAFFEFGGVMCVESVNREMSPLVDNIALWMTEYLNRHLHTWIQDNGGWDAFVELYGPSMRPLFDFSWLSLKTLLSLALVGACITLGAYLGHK
Chain of D-NuBCP-9 (unlabeled, in vitro assays) (P22736 whole entry, looked up): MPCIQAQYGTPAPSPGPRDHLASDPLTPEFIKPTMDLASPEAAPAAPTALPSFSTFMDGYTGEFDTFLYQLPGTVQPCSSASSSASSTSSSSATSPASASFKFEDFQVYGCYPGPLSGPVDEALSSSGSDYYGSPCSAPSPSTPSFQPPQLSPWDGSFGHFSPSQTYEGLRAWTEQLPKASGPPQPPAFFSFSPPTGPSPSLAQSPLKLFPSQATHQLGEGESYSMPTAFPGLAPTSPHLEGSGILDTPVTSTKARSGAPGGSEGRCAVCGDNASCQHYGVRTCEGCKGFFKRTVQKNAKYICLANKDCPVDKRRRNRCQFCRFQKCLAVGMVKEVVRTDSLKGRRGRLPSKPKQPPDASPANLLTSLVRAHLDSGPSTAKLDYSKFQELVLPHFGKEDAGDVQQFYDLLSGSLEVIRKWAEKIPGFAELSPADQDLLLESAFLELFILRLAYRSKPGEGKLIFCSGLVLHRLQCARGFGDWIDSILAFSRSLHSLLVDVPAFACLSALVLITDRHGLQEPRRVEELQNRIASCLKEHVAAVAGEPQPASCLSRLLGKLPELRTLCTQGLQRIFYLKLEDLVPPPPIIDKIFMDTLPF
Chain of GST-Bcl-2/1-90 (UniProt P10415) (P10415 1-90): as the sequence (P10415 1-90) above
Chain of FITC-D-NuBCP-9-r8 (P22736 whole entry, looked up): as the sequence (P22736 whole entry, looked up) above
Chain of GST-Bcl-2 (UniProt P10415 1-239) (P10415 whole entry): as the sequence (P10415 whole entry, the tested form may be a part) above
Chain of GST-Bcl-XL (UniProt Q07817-1 1-233) (Q07817 whole entry): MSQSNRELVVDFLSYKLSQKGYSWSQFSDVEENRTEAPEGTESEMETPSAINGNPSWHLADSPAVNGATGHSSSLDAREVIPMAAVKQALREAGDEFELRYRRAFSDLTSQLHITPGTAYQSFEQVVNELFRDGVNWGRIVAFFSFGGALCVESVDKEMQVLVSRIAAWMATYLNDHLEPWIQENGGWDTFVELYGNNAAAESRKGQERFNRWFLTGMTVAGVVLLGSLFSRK
Chain of GST-Bcl-XL (Homo sapiens, UniProt Q07817) (Q07817 whole entry): as above

Consider `CN[C@@H]1C[C@H]2O[C@@](C)([C@@H]1OC)n1c3ccccc3c3c4c(c5c6ccccc6n2c5c31)C(=O)NC4` [STS, staurosporine], for which the “effect of Bcl-2 overexpression on apoptosis” value in experiment [1] is “attenuated by Bcl-2 overexpression in Jurkat cells”. The “effect of stable Bcl-2 expression on killing” value with CEM leukemia cells is reported as “prevented the killing”. Also, in the experiment with Bcl-2^−/−MEFs, the “effect of Bcl-2 knockout on death effect” value is “enhanced in Bcl-2^−/−MEFs”.
“FITC-D-NuBCP-9-r8 (from UniProt P22736 489-497) (peptide)”: the Kd with GST-Bcl-2/1-90 [2] was 2500 nM. This lies in the single-digit micromolar range.
Take “GFP-Nur77/478-504: residues 478–504 of Nur77 fused with green fluorescence protein (GFGDWIDSILAFSRSLHSLLVDVPAFA; also: fused with GFP, end not given here)”: in experiment [3], the “co-localization with RFP-Mito” value is given as “co-localized extensively with RFP-Mito”. Also, in the experiment with Bax, the “Bax activation, Bcl-2^−/−MEFs” value is recorded as “Expression of Bcl-2 in Bcl-2^−/−MEFs restores Bax activation by NuBCP”. In addition, the “binding to Bcl-B” value in the experiment with Bcl-B is “bound to anti-apoptotic Bcl-2 family members, Bcl-B and Bfl-1”. Further, the “binding to Bfl-1” value in the experiment with Bfl-1 was “bound to anti-apoptotic Bcl-2 family members, Bcl-B and Bfl-1”.
With `CN(C)CC[C@H](CSc1ccccc1)Nc1ccc(S(=O)(=O)NC(=O)c2ccc(N3CCN(Cc4ccccc4-c4ccc(Cl)cc4)CC3)cc2)cc1[N+](=O)[O-]` [ABT-737], the “competition with FITC-NuBCP-9 binding to GST-Bcl-2” value on GST-Bcl-2 [4] is listed as “failure of either a BH3 peptide (Bak BH3) or a potent small molecule inhibitor (ABT-737) that targets the Bcl-2 BH3- binding site to reduce FITC-NuBCP-9 binding to GST-Bcl-2”.
Regarding “FITC-NuBCP-9: FITC-labeled NuBCP-9 (r8) ({FITC}-FSRSLHSLL; also: r8 (D-Arg octamer) attached, end not given here)”, in the experiment with GST-Bcl-2 [5], the “FP change with GST-Bcl-2” value was “induced a concentration-dependent FP of FITC-NuBCP-9 and FITC-D-NuBCP-9”. Also, the “FP change with GST-Bcl-XL” value with GST-Bcl-XL [6] is recorded as “neither GST-Bcl-XL nor GST, induced a concentration-dependent FP”. The “FP change with GST” value in the experiment with GST is listed as “neither GST-Bcl-XL nor GST, induced a concentration-dependent FP”.
In the experiment with GST-Bcl-2 [7], “D-NuBCP-9 (unlabeled, in vitro assays) (from UniProt P22736 489-497) (peptide)” gave a Kd of 2000 nM and a stoichiometry N of 1.
For “NuBCP-20: 20 amino acid peptide (aa 480 to 499) of Nur77 (GDWIDSILAFSRSLHSLLVD; UniProt P22736 480-499, looked up, fragment)”, the apoptotic effect result in experiment [8] (r8 conjugate) is “potent apoptotic effect in various cancer cell lines”. Moreover, the “apoptotic potency relative to Bid BH3 peptide” value in experiment [8] (various cancer cell lines) was “more potent than a BH3 peptide derived from the pro-apoptotic Bcl-2 family member Bid”. The apoptosis induction entry in [9] was “Neither NuBCP-20 nor NuBCP-9 induced the apoptosis of normal primary mammary epithelial cells”.
In the case of “FITC-NuBCP-9/AA: FITC-labeled NuBCP-9/AA ({FITC}-ASRSLHSLA; also: r8 (D-Arg octamer) attached, end not given here)”, the “FP change with GST-Bcl-2” value in the experiment with GST-Bcl-2 [5] is reported as “little affected”.
FSRSLHSLL (peptide, UniProt P22736 489-497, looked up) [NuBCP-9 (unlabeled, in vitro assays)]: the “stoichiometry N” value in the experiment with GST-Bcl-2 [10] came to 1.
Consider VHLTLRQAGDDFSRR (also: F5M-labelled Cys, position not given here) [F5M-Bcl-2 BH3 peptide], for which, in the experiment with GST-Bcl-XL [11], binding was characterised by a dissociation constant (Kd) of 145 nM.
{FITC}-FSRSLHSLL[dR][dR][dR][dR][dR][dR][dR][dR] (peptide, UniProt P22736 489-497, looked up) [FITC-NuBCP-9-r8] returned a Kd with GST-Bcl-2/1-90 [12] of 1700 nM.

The values above are taken from article PMC2667967 (Cancer cell, 2008).
